Test results reported in ChEMBL document CHEMBL2375229, “Synthesis and biological activities of some novel aminomethyl derivatives of 4-substituted-5-(2-thienyl)-2,4-dihydro-3H-1,2,4-triazole-3-thiones” (2013).
In brackets after ≈: the same amount, converted by molar mass.

test system: Radical scavenging activity; test: Antioxidant activity of the compound assessed as DPPH free radical scavenging activity at 187.5 uM after 60 mins by spectrophotometric analysis relative to control; format: functional
Method in brief: (§1)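 DPPH• and sample stocks made in DMSO. DPPH• mixed with sample at several concentrations and brought to 4.0 mL in DMSO. Incubated 60 min at 25 °C in the dark, then absorbance read at 517 nm with solvent correction. Scavenging % = (A0−As)/A0×100 against a DPPH-only control. Ascorbic acid standard. Mean ± SD, n = 3.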

SMILES	inhibition
O=C1O[C@H]([C@@H](O)CO)C(O)=C1O	75.2%
S=c1[nH]nc(-c2cccs2)n1-c1ccccc1	47.9%
CCn1c(-c2cccs2)nn(CN2CCOCC2)c1=S	82.8%
CCn1c(-c2cccs2)nn(CN2CCN(c3cccc(C(F)(F)F)c3)CC2)c1=S	71.3%
CCn1c(-c2cccs2)n[nH]c1=S	49.6%
C=CCn1c(-c2cccs2)nn(CN2CCN(c3ccccc3)CC2)c1=S	75%
C=CCn1c(-c2cccs2)nn(CN2CCOCC2)c1=S	83.1%
CCCN(CCC)Cn1nc(-c2cccs2)n(-c2ccccc2)c1=S	72.1%

test system: Klebsiella pneumoniae; test: Antibacterial activity against Klebsiella pneumoniae assessed as growth inhibition after 3 to 4 days by serial plate dilution method; format: functional
Method in brief: (§2)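 Serial dilution in Mueller-Hinton broth adjusted to pH 5.0 with phosphate buffer. Standardized bacterial suspension inoculated, 16-18 h at 37 °C. Agar-well plates also used: compounds in DMSO added to punched wells, DMSO solvent control, triplicate plates held at 37 °C for 3–4 days. MIC taken as lowest concentration with no visible growth. Range tested 1.56–25 µg/mL. Ciprofloxacin standard.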

SMILES	MIC
S=c1[nH]nc(-c2cccs2)n1-c1ccccc1	12 µg/mL (≈ 46.3 µM)
CCn1c(-c2cccs2)n[nH]c1=S	12 µg/mL (≈ 56.8 µM)
CCCN(CCC)Cn1nc(-c2cccs2)n(-c2ccccc2)c1=S	6.25 µg/mL (≈ 16.8 µM)

Next, values leading:

MIC	SMILES
6.25 µg/mL (≈ 20.1 µM)	CCn1c(-c2cccs2)nn(CN2CCOCC2)c1=S
3.12 µg/mL (≈ 6.88 µM)	CCn1c(-c2cccs2)nn(CN2CCN(c3cccc(C(F)(F)F)c3)CC2)c1=S
6.25 µg/mL (≈ 15.7 µM)	C=CCn1c(-c2cccs2)nn(CN2CCN(c3ccccc3)CC2)c1=S
6.25 µg/mL (≈ 19.4 µM)	C=CCn1c(-c2cccs2)nn(CN2CCOCC2)c1=S

test system: Radical scavenging activity; test: Antioxidant activity of the compound assessed as DPPH free radical scavenging activity at 250 uM after 60 mins by spectrophotometric analysis relative to control; format: functional; method in brief: as §1

SMILES	inhibition
O=C1O[C@H]([C@@H](O)CO)C(O)=C1O	85.8%
S=c1[nH]nc(-c2cccs2)n1-c1ccccc1	51.2%
CCn1c(-c2cccs2)nn(CN2CCOCC2)c1=S	88.6%
CCn1c(-c2cccs2)nn(CN2CCN(c3cccc(C(F)(F)F)c3)CC2)c1=S	80.2%
CCn1c(-c2cccs2)n[nH]c1=S	53.3%
C=CCn1c(-c2cccs2)nn(CN2CCN(c3ccccc3)CC2)c1=S	84.1%
C=CCn1c(-c2cccs2)nn(CN2CCOCC2)c1=S	89.9%
CCCN(CCC)Cn1nc(-c2cccs2)n(-c2ccccc2)c1=S	81.4%

test system: Trichophyton mentagrophytes; test: Antifungal activity against Trichophyton mentagrophytes assessed as growth inhibition after 3 to 4 days by serial plate dilution method; format: functional
Method in brief: (§3)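 Agar of peptone, D-glucose and agar at pH 5.7, lawned with saline spore suspension and dried 1 h at 37 °C. Compounds in DMSO added to punched wells, DMSO solvent control. Triplicate plates held at 37 °C for 3–4 days. […] Ciclopiroxolamine standard.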

SMILES	MIC
S=c1[nH]nc(-c2cccs2)n1-c1ccccc1	12 µg/mL (≈ 46.3 µM)
CCn1c(-c2cccs2)n[nH]c1=S	12 µg/mL (≈ 56.8 µM)
CCCN(CCC)Cn1nc(-c2cccs2)n(-c2ccccc2)c1=S	6.25 µg/mL (≈ 16.8 µM)

Further lines, results first:

MIC	SMILES
1.56 µg/mL (≈ 5.02 µM)	CCn1c(-c2cccs2)nn(CN2CCOCC2)c1=S
3.12 µg/mL (≈ 6.88 µM)	CCn1c(-c2cccs2)nn(CN2CCN(c3cccc(C(F)(F)F)c3)CC2)c1=S
3.12 µg/mL (≈ 7.85 µM)	C=CCn1c(-c2cccs2)nn(CN2CCN(c3ccccc3)CC2)c1=S
1.56 µg/mL (≈ 4.84 µM)	C=CCn1c(-c2cccs2)nn(CN2CCOCC2)c1=S

test system: Staphylococcus aureus; test: Antibacterial activity against Staphylococcus aureus ATCC 25923 assessed as growth inhibition after 3 to 4 days by serial plate dilution method; format: functional; method in brief: as §2

SMILES	MIC
S=c1[nH]nc(-c2cccs2)n1-c1ccccc1	12 µg/mL (≈ 46.3 µM)
CCn1c(-c2cccs2)n[nH]c1=S	12 µg/mL (≈ 56.8 µM)
CCCN(CCC)Cn1nc(-c2cccs2)n(-c2ccccc2)c1=S	6.25 µg/mL (≈ 16.8 µM)

More lines, now with the values ahead:

MIC	SMILES
3.12 µg/mL (≈ 10 µM)	CCn1c(-c2cccs2)nn(CN2CCOCC2)c1=S
1.56 µg/mL (≈ 3.44 µM)	CCn1c(-c2cccs2)nn(CN2CCN(c3cccc(C(F)(F)F)c3)CC2)c1=S
6.25 µg/mL (≈ 15.7 µM)	C=CCn1c(-c2cccs2)nn(CN2CCN(c3ccccc3)CC2)c1=S
3.12 µg/mL (≈ 9.68 µM)	C=CCn1c(-c2cccs2)nn(CN2CCOCC2)c1=S

test system: Radical scavenging activity; test: Antioxidant activity of the compound assessed as DPPH free radical scavenging activity at 312.5 uM after 60 mins by spectrophotometric analysis relative to control; format: functional; method in brief: as §1

SMILES	inhibition
O=C1O[C@H]([C@@H](O)CO)C(O)=C1O	91.7%
S=c1[nH]nc(-c2cccs2)n1-c1ccccc1	65.1%
CCn1c(-c2cccs2)nn(CN2CCOCC2)c1=S	93.6%
CCn1c(-c2cccs2)nn(CN2CCN(c3cccc(C(F)(F)F)c3)CC2)c1=S	81.6%
CCn1c(-c2cccs2)n[nH]c1=S	62.1%
C=CCn1c(-c2cccs2)nn(CN2CCN(c3ccccc3)CC2)c1=S	91.6%
C=CCn1c(-c2cccs2)nn(CN2CCOCC2)c1=S	95%

test system: Escherichia coli; test: Antibacterial activity against Escherichia coli ATCC 25922 assessed as growth inhibition after 3 to 4 days by serial plate dilution method; format: functional; method in brief: as §2

SMILES	MIC
S=c1[nH]nc(-c2cccs2)n1-c1ccccc1	12 µg/mL (≈ 46.3 µM)
CCn1c(-c2cccs2)n[nH]c1=S	12 µg/mL (≈ 56.8 µM)
CCCN(CCC)Cn1nc(-c2cccs2)n(-c2ccccc2)c1=S	12 µg/mL (≈ 32.2 µM)

Results, then the compound that gave them:

MIC	SMILES
6.25 µg/mL (≈ 20.1 µM)	CCn1c(-c2cccs2)nn(CN2CCOCC2)c1=S
3.12 µg/mL (≈ 6.88 µM)	CCn1c(-c2cccs2)nn(CN2CCN(c3cccc(C(F)(F)F)c3)CC2)c1=S
12 µg/mL (≈ 30.2 µM)	C=CCn1c(-c2cccs2)nn(CN2CCN(c3ccccc3)CC2)c1=S
6.25 µg/mL (≈ 19.4 µM)	C=CCn1c(-c2cccs2)nn(CN2CCOCC2)c1=S

test system: Aspergillus flavus; test: Antifungal activity against Aspergillus flavus NCIM 524 assessed as growth inhibition after 3 to 4 days by serial plate dilution method; format: functional; method in brief: as §3

SMILES	MIC
S=c1[nH]nc(-c2cccs2)n1-c1ccccc1	12 µg/mL (≈ 46.3 µM)
CCn1c(-c2cccs2)n[nH]c1=S	12 µg/mL (≈ 56.8 µM)
CCCN(CCC)Cn1nc(-c2cccs2)n(-c2ccccc2)c1=S	6.25 µg/mL (≈ 16.8 µM)

Continued, values first:

MIC	SMILES
1.56 µg/mL (≈ 5.02 µM)	CCn1c(-c2cccs2)nn(CN2CCOCC2)c1=S
3.12 µg/mL (≈ 6.88 µM)	CCn1c(-c2cccs2)nn(CN2CCN(c3cccc(C(F)(F)F)c3)CC2)c1=S
3.12 µg/mL (≈ 7.85 µM)	C=CCn1c(-c2cccs2)nn(CN2CCN(c3ccccc3)CC2)c1=S
1.56 µg/mL (≈ 4.84 µM)	C=CCn1c(-c2cccs2)nn(CN2CCOCC2)c1=S

test system: Aspergillus fumigatus; test: Antifungal activity against Aspergillus fumigatus NCIM 902 assessed as growth inhibition after 3 to 4 days by serial plate dilution method; format: functional; method in brief: as §3

SMILES	MIC
S=c1[nH]nc(-c2cccs2)n1-c1ccccc1	25 µg/mL (≈ 96.4 µM)
CCn1c(-c2cccs2)n[nH]c1=S	25 µg/mL (≈ 118 µM)
CCCN(CCC)Cn1nc(-c2cccs2)n(-c2ccccc2)c1=S	12 µg/mL (≈ 32.2 µM)

Now from value to compound:

MIC	SMILES
3.12 µg/mL (≈ 10 µM)	CCn1c(-c2cccs2)nn(CN2CCOCC2)c1=S
6.25 µg/mL (≈ 13.8 µM)	CCn1c(-c2cccs2)nn(CN2CCN(c3cccc(C(F)(F)F)c3)CC2)c1=S
6.25 µg/mL (≈ 15.7 µM)	C=CCn1c(-c2cccs2)nn(CN2CCN(c3ccccc3)CC2)c1=S
3.12 µg/mL (≈ 9.68 µM)	C=CCn1c(-c2cccs2)nn(CN2CCOCC2)c1=S

test system: Pseudomonas aeruginosa; test: Antibacterial activity against Pseudomonas aeruginosa ATCC 27853 assessed as growth inhibition after 3 to 4 days by serial plate dilution method; format: functional; method in brief: as §2

SMILES	MIC
S=c1[nH]nc(-c2cccs2)n1-c1ccccc1	12 µg/mL (≈ 46.3 µM)
CCn1c(-c2cccs2)n[nH]c1=S	12 µg/mL (≈ 56.8 µM)
CCCN(CCC)Cn1nc(-c2cccs2)n(-c2ccccc2)c1=S	12 µg/mL (≈ 32.2 µM)

More lines, now with the values ahead:

MIC	SMILES
6.25 µg/mL (≈ 20.1 µM)	CCn1c(-c2cccs2)nn(CN2CCOCC2)c1=S
3.12 µg/mL (≈ 6.88 µM)	CCn1c(-c2cccs2)nn(CN2CCN(c3cccc(C(F)(F)F)c3)CC2)c1=S
12 µg/mL (≈ 30.2 µM)	C=CCn1c(-c2cccs2)nn(CN2CCN(c3ccccc3)CC2)c1=S
6.25 µg/mL (≈ 19.4 µM)	C=CCn1c(-c2cccs2)nn(CN2CCOCC2)c1=S

test system: Talaromyces marneffei; test: Antifungal activity against Penicillium marneffei assessed as growth inhibition after 3 to 4 days by serial plate dilution method; format: functional; method in brief: as §3

SMILES	MIC
S=c1[nH]nc(-c2cccs2)n1-c1ccccc1	25 µg/mL (≈ 96.4 µM)
CCn1c(-c2cccs2)n[nH]c1=S	25 µg/mL (≈ 118 µM)
CCCN(CCC)Cn1nc(-c2cccs2)n(-c2ccccc2)c1=S	12 µg/mL (≈ 32.2 µM)

The remaining lines, values ahead:

MIC	SMILES
3.12 µg/mL (≈ 10 µM)	CCn1c(-c2cccs2)nn(CN2CCOCC2)c1=S
6.25 µg/mL (≈ 13.8 µM)	CCn1c(-c2cccs2)nn(CN2CCN(c3cccc(C(F)(F)F)c3)CC2)c1=S
6.25 µg/mL (≈ 15.7 µM)	C=CCn1c(-c2cccs2)nn(CN2CCN(c3ccccc3)CC2)c1=S
3.12 µg/mL (≈ 9.68 µM)	C=CCn1c(-c2cccs2)nn(CN2CCOCC2)c1=S

test system: Radical scavenging activity; test: Antioxidant activity of the compound assessed as DPPH free radical scavenging activity at 125 uM after 60 mins by spectrophotometric analysis relative to control; format: functional; method in brief: as §1

SMILES	inhibition
O=C1O[C@H]([C@@H](O)CO)C(O)=C1O	65%
S=c1[nH]nc(-c2cccs2)n1-c1ccccc1	45.7%
CCn1c(-c2cccs2)nn(CN2CCOCC2)c1=S	69.8%
CCn1c(-c2cccs2)nn(CN2CCN(c3cccc(C(F)(F)F)c3)CC2)c1=S	61.1%
CCn1c(-c2cccs2)n[nH]c1=S	47.1%
C=CCn1c(-c2cccs2)nn(CN2CCN(c3ccccc3)CC2)c1=S	64.4%
C=CCn1c(-c2cccs2)nn(CN2CCOCC2)c1=S	71.2%
CCCN(CCC)Cn1nc(-c2cccs2)n(-c2ccccc2)c1=S	62.6%

test system: Radical scavenging activity; test: Antioxidant activity of the compound assessed as DPPH free radical scavenging activity at 62.5 uM after 60 mins by spectrophotometric analysis relative to control; format: functional; method in brief: as §1

SMILES	inhibition
O=C1O[C@H]([C@@H](O)CO)C(O)=C1O	55.1%
S=c1[nH]nc(-c2cccs2)n1-c1ccccc1	36.1%
CCn1c(-c2cccs2)nn(CN2CCOCC2)c1=S	60.4%
CCn1c(-c2cccs2)nn(CN2CCN(c3cccc(C(F)(F)F)c3)CC2)c1=S	52%
CCn1c(-c2cccs2)n[nH]c1=S	36.4%
C=CCn1c(-c2cccs2)nn(CN2CCN(c3ccccc3)CC2)c1=S	54%
C=CCn1c(-c2cccs2)nn(CN2CCOCC2)c1=S	62.3%
CCCN(CCC)Cn1nc(-c2cccs2)n(-c2ccccc2)c1=S	52.1%
